Measurements reported in ChEMBL document CHEMBL3870308, “Repurposing of a drug scaffold: Identification of novel sila analogues of rimonabant as potent antitubercular agents” (Eur J Med Chem, 2016).
Converted amounts (≈) assume the structure as drawn.

Columns and labels:
[1] = Cytotoxicity against human THP1 cells assessed as reduction in cell viability at =>3 uM measured after 48 hrs by MTT assay; format: toxicity, cell-based, THP-1; conditions: read-out: INH
[2] = Metabolic stability in human plasma at 50 uM measured after 60 mins by LC-MS/MS analysis; format: ADME, cell-free; conditions: read-out: Stability
Outline: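 Working solution at 50 µM in acetonitrile:water (1:1), from a 10 mM DMSO stock. 2 µL added to 98 µL of plasma and incubated 60 min at 37 °C. Quenched with methanol containing internal standard, centrifuged, and supernatant analysed by LC-MS/MS.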

[3] = Cytotoxicity against human HepG2 cells measured after 48 hrs by MTT assay; format: toxicity, cell-based
Outline: (§1)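 Cells from ATCC grown in DMEM with 10% FBS at 37 °C in 5% CO2, harvested by trypsinization and seeded at 7500 cells per well. After 18 h, compound added at final 0.1, 1, 10 and 100 µM in triplicate. Plates incubated 48 h, then MTT for 60 min at 37 °C. Formazan dissolved in DMSO and read at 560 nm. Percent growth taken relative to control wells, with dose-response curves. Repeated three times, mean ± SD.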

[4] = system: Mycobacterium tuberculosis; assay: Antitubercular activity against Mycobacterium tuberculosis H37Rv assessed as growth inhibition by Alamar-Blue assay; format: functional
[5] = Selectivity index, ratio of IC50 for human HepG2 cells to MIC for Mycobacterium tuberculosis H37Rv; format: toxicity, cell-based; conditions: read-out: Ratio IC50
[6] = Selectivity index, ratio of IC50 for human A549 cells to MIC for Mycobacterium tuberculosis H37Rv; format: toxicity, cell-based; conditions: read-out: Ratio IC50
[7] = system: Mycobacterium tuberculosis; assay: Antimycobacterial activity against Mycobacterium tuberculosis by broth microdilution assay; format: functional
[8] = Cytotoxicity against mouse RAW cells assessed as reduction in cell viability at =>3 uM measured after 48 hrs by MTT assay; format: toxicity; conditions: read-out: INH
[9] = Cytotoxicity against human A549 cells measured after 48 hrs by MTT assay; format: toxicity, cell-based; outline: as §1
[10] = Protein binding human plasma at 150 uM measured after 30 mins by equilibrium dialysis method; format: ADME, cell-free; conditions: read-out: PPB (converted)
Outline: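 Plasma spiked with 5 µL of 150 µM compound per 745 µL. Sampled at 0 h, then incubated 30 min at 37 °C. Rapid equilibrium dialysis of plasma against KH2PO4 buffer pH 7.4 for 4 h at 37 °C with shaking. Both chambers matrix-matched and precipitated with methanol containing tolbutamide internal standard. Analysed by LC-MS/MS.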

[11] = Solubility of the compound at pH 7.4 by HPLC method; format: physicochemical; conditions: buffer
Outline: (§2)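 Compound diluted to a 5 mM DMSO working solution from a 10 mM stock. 5 µL added to 495 µL of buffer at the stated pH. Vortexed 5 min and centrifuged. Supernatant quantified by HPLC.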

[12] = Metabolic stability in mouse liver microsomes at 1 or 50 uM measured after 30 to 60 mins in presence of cofactor by LC-MS/MS analysis; format: ADME
Outline: (§3)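 Stock 10 mM in DMSO, diluted to a 50 µM working solution in acetonitrile:water (1:1). 2 µL of this added to 98 µL of buffer, microsomes and cofactor. Incubated at 37 °C for 15, 30, 45 and 60 min. Stopped with methanol containing internal standard, vortexed and centrifuged. Supernatant analysed by LC-MS/MS.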

[13] = Solubility of the compound at pH 10.2 by HPLC method; format: physicochemical; conditions: buffer; outline: as §2
[14] = Solubility of the compound at pH 1.2 by HPLC method; format: physicochemical; conditions: buffer; outline: as §2
[15] = Solubility of the compound at pH 2.2 by HPLC method; format: physicochemical; conditions: buffer; outline: as §2
[16] = Solubility of the compound at pH 4.5 by HPLC method; format: physicochemical; conditions: buffer; outline: as §2
[17] = Metabolic stability in human liver microsomes at 1 or 50 uM measured after 30 to 60 mins in presence of cofactor by LC-MS/MS analysis; format: ADME; outline: as §3

SMILES	remaining at 1 h, 50 µM [2] [%]	IC50 at 48 h [3] [µM]	MIC [4] [µg/mL]	selectivity ratio [5]	selectivity ratio [6]	IC50 at 48 h [9] [µM]	fraction unbound at 0.5 h, 150 µM [10]	other results
Cc1c(CN2CCN(C)CC2)cc(-c2ccc(Cl)cc2)n1-c1ccc(Cl)cc1	100	71	0.7 (≈ 1.69 µM)	44.4	57.2	91.5	0.0077	cytotoxicity at 48 h [1]: 40 to 60%; MIC [7]: 0.7 to 1.5 µg/mL (≈ 1.69 to 3.62 µM); cytotoxicity at 48 h [8]: 40 to 60%
C[Si]1(C)CCN(NCc2cc(-c3ccc(Cl)cc3)n(-c3ccc(Cl)cc3)n2)CC1	100	86.8	0.39 (≈ 0.875 µM)	99.8	84.2	73.2	0.0069	cytotoxicity at 48 h [1]: 40 to 60%; solubility [11]: 39.8 µM (≈ 17.7 µg/mL); Stability [12]: 100%; solubility [13]: 38 µM (≈ 16.9 µg/mL); solubility [14]: 43.1 µM (≈ 19.2 µg/mL); solubility [15]: 43.2 µM (≈ 19.2 µg/mL); solubility [16]: 44.3 µM (≈ 19.7 µg/mL); cytotoxicity at 48 h [8]: 40 to 60%; Stability [17]: 93.1%
CN(C)CCCNC(=O)c1cc(-c2ccc(Cl)cc2)n(-c2ccc(Cl)cc2)n1	–	–	25 (≈ 59.9 µM)	–	–	–	–	–
Cc1c(CN2CCN(C)CC2)nn(-c2ccc(Cl)cc2Cl)c1-c1ccc(Cl)cc1	–	85	12.5 (≈ 27.8 µM)	3.1	2.9	80.3	–	–
Cc1c(CN2CC[Si](C)(C)CC2)nn(-c2ccc(Cl)cc2Cl)c1-c1ccc(Cl)cc1	99.2	51.9	1.17 (≈ 2.44 µM)	30.5	31.9	54.2	0.0005	cytotoxicity at 48 h [1]: 40 to 60%; solubility [11]: 1.05 µM (≈ 0.503 µg/mL); Stability [12]: 9.2%; solubility [13]: 10.9 µM (≈ 5.24 µg/mL); solubility [14]: 41 µM (≈ 19.6 µg/mL); solubility [15]: 40.6 µM (≈ 19.4 µg/mL); solubility [16]: 34.2 µM (≈ 16.4 µg/mL); cytotoxicity at 48 h [8]: 40 to 60%; Stability [17]: 18.5%
Cc1c(C(=O)N2CCNCC2)nn(-c2ccc(Cl)cc2Cl)c1-c1ccc(Cl)cc1	–	–	25 (≈ 55.6 µM)	–	–	–	–	–
C[Si]1(C)CCN(Cc2nn(-c3ccc(Cl)cc3Cl)c(-c3ccc(Cl)cc3)c2CO)CC1	88.1	30.4	6.25 (≈ 12.6 µM)	2.41	4.92	61.9	0.0004	solubility [11]: 5.31 µM (≈ 2.63 µg/mL); Stability [12]: 3.7%; solubility [13]: 2.39 µM (≈ 1.18 µg/mL); solubility [14]: 44 µM (≈ 21.8 µg/mL); solubility [15]: 42.5 µM (≈ 21 µg/mL); solubility [16]: 41.6 µM (≈ 20.6 µg/mL); Stability [17]: 2.1%
Cc1c(C(=O)NCCCN(C)C)nn(-c2ccc(Cl)cc2Cl)c1-c1ccc(Cl)cc1	–	–	25 (≈ 53.7 µM)	–	–	–	–	–
Clc1ccc(-c2cc(CN3CCCCC3)nn2-c2ccc(Cl)cc2)cc1	91.7	–	1.56 (≈ 4.04 µM)	–	–	–	0.0011	solubility [11]: 11.4 µM (≈ 4.4 µg/mL); Stability [12]: 26%; solubility [13]: 1.49 µM (≈ 0.576 µg/mL); solubility [14]: 45 µM (≈ 17.4 µg/mL); solubility [15]: 44.6 µM (≈ 17.2 µg/mL); solubility [16]: 43.6 µM (≈ 16.8 µg/mL); Stability [17]: 60.1%
O=C1CCN(Cc2cc(-c3ccc(Cl)cc3)n(-c3ccc(Cl)cc3)n2)CC1	–	–	25 (≈ 62.5 µM)	–	–	–	–	–
Cc1c(CNCc2ccccc2)nn(-c2ccc(Cl)cc2Cl)c1-c1ccc(Cl)cc1	–	57.4	6.25 (≈ 13.7 µM)	4.2	4.1	55.8	–	–
O=C(c1cc(-c2ccc(Cl)cc2)n(-c2ccc(Cl)cc2)n1)N1CCNCC1	–	–	25 (≈ 62.3 µM)	–	–	–	–	–
Cc1c(C(=O)NN2CCN(C)CC2)nn(-c2ccc(Cl)cc2Cl)c1-c1ccc(Cl)cc1	–	–	25 (≈ 52.2 µM)	–	–	–	–	–
Cc1c(CN(C)C)nn(-c2ccc(Cl)cc2Cl)c1-c1ccc(Cl)cc1	–	36.3	6.25 (≈ 15.8 µM)	2.3	3.62	57.2	–	–
C[Si]1(C)CCN(Cc2cc(-c3ccc(Cl)cc3)n(-c3ccc(Cl)cc3)n2)CC1	100	21.4	0.031 (≈ 0.072 µM)	306	841	58.9	0.0007	cytotoxicity at 48 h [1]: 40 to 60%; solubility [11]: 3.72 µM (≈ 1.6 µg/mL); Stability [12]: 6.3%; solubility [13]: 1.99 µM (≈ 0.857 µg/mL); solubility [14]: 43 µM (≈ 18.5 µg/mL); solubility [15]: 42.3 µM (≈ 18.2 µg/mL); solubility [16]: 41.9 µM (≈ 18 µg/mL); cytotoxicity at 48 h [8]: 40 to 60%; Stability [17]: 20.3%
CN(C)C(=O)c1cc(-c2ccc(Cl)cc2)n(-c2ccc(Cl)cc2)n1	–	–	25 (≈ 69.4 µM)	–	–	–	–	–
CN1CCN(Cc2cc(-c3ccc(Cl)cc3)n(-c3ccc(Cl)cc3)n2)CC1	–	–	25 (≈ 62.3 µM)	–	–	–	–	–
C[Si]1(C)CCN(C(=O)c2cc(-c3ccc(Cl)cc3)n(-c3ccc(Cl)cc3)n2)CC1	89.7	59	6.25 (≈ 14.1 µM)	4.18	4.85	68.3	0.0001	solubility [11]: 0.05 µM (≈ 0.0222 µg/mL); Stability [12]: 3.9%; solubility [13]: 1.28 µM (≈ 0.569 µg/mL); solubility [14]: 0.16 µM (≈ 0.0711 µg/mL); solubility [15]: 0.18 µM (≈ 0.08 µg/mL); solubility [16]: 0.13 µM (≈ 0.0578 µg/mL); Stability [17]: 2.1%
Cc1c(CN2CCNCC2)nn(-c2ccc(Cl)cc2Cl)c1-c1ccc(Cl)cc1	–	–	25 (≈ 57.4 µM)	–	–	–	–	–
Cc1c(CN2CCCCC2)nn(-c2ccc(Cl)cc2Cl)c1-c1ccc(Cl)cc1	–	> 100	12.5 (≈ 28.7 µM)	> 3.5	3.1	88.8	–	–
COc1cccc2c1C(=O)c1c(O)c3c(c(O)c1C2=O)C[C@@](O)(C(=O)CO)C[C@@H]3O[C@H]1C[C@H](N)[C@H](O)[C@H](C)O1 [DOXORUBICIN]	–	5.34	–	–	–	5.32	–	–
NNC(=O)c1ccncc1 [ISONIAZID]	–	–	0.3 (≈ 2.19 µM)	–	–	–	–	–
Cc1c(C(=O)NN2CCCCC2)nn(-c2ccc(Cl)cc2Cl)c1-c1ccc(Cl)cc1 [RIMONABANT]	–	–	25 (≈ 53.9 µM)	–	–	–	–	–
